Assay outcomes (PubChem)
Rows were chosen to be rich in hits. Some 2.5% of all compounds tested hit in one or more screens of this group.
HKDC1 inhibitor – HKDC1 hexokinase inhibitors, primary screen, biochemical, fluorescence, uHTS; Q2TB90; recombinant HKDC1, G6PDH/diaphorase resazurin coupled fluorescence; inhibition, % at 20 µM; 340,000 compounds, 0.16% hits;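 active = inhibition above about 35% when tested at 20 µM, limit read from the data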;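 note: plate controls were DMSO wells with enzyme for no effect and DMSO wells lacking enzyme for full effect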
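Material – in-house recombinant HK5 (HKDC1) enzyme · Quantity – HKDC1 at 5 µg/mL · Buffer or medium – pH 8.0 Tris buffer with 10 mM MgCl2 · Reagent – glucose with 1 mM ATP · Dosing – single 20 µM dose · Times – reaction time 90 min, room temperature, protected from light · Technique – resorufin fluorescence at 613 nm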
PHOSPHO1 inh – PubChem AID 1565; 290,000 compounds, 1.1% hits; recombinant PHOSPHO1, absorbance phosphatase assay; inhibition, % at 13.3 µM; in the data active = inhibition above about 60%
Target sequence (Q8TCT1 whole entry, looked up): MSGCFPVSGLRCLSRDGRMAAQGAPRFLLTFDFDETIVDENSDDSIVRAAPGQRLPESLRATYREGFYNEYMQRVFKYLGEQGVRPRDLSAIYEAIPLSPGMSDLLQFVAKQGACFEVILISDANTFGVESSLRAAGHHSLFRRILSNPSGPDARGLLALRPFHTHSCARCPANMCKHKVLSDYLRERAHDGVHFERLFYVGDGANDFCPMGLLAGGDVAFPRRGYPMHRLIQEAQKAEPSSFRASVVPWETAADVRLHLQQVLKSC
EP2 antag – human EP2 receptor antagonists, primary screen, TR-FRET cAMP, C6 glioma cells; C6 glioma cells expressing human EP2; cells stimulated with saturating PGE2; inhibition, % at 25 µM; Prostaglandin E2 receptor EP2 subtype (Homo sapiens), P43116; 260,000 compounds, 0.52% hits;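 active = percent inhibition above 40 after rounding to a whole number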;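 note: rat C6 glioma host cells with rolipram phosphodiesterase inhibitor present; the protocol text gives 20 µM as final concentration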
Target sequence (P43116 whole entry, looked up): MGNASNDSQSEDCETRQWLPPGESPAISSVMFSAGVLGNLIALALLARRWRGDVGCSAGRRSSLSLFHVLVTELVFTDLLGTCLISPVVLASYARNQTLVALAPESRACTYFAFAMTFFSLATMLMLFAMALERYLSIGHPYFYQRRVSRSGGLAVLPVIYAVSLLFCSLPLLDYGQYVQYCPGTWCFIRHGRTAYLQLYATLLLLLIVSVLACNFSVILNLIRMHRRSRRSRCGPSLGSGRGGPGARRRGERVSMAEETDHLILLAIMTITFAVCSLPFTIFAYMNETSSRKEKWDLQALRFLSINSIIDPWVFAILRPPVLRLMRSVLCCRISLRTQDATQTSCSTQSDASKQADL
PfGluPho inh – PfG6PD enzyme inhibitors, primary screen, biochemical, fluorescence intensity, uHTS. glucose-6-phosphate dehydrogenase-6-phosphogluconolactonase (Plasmodium falciparum 3D7). PfGluPho enzyme, NADPH resazurin-diaphorase fluorescence. inhibition, % at 20 µM. 350,000 compounds, 0.78% hits;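 active = inhibition reaching at least a set limit at 20 µM in the primary screen, cut at about 59% in these data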;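 note: 0% = DMSO wells with substrate and 100% = DMSO wells lacking glucose-6-phosphate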
TbHK1 inh – Trypanosoma brucei hexokinase 1 inhibitors, primary screen, biochemical, G6PDH-coupled NADH absorbance, MLSCN library | recombinant TbHK1, G6PDH-coupled NADH A340 | inhibition, % at 10 µM | 220,000 compounds, 0.11% hits;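 active = inhibition of 50% or more in the single-dose primary screen; inactive = inhibition below 50%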
EP2 mod – EP2 receptor modulators, cAMP readout, primary screen, cell-based, HTRF cAMP, PGE2 stimulation; AID 940, 2007; induction, % at 25 µM; 260,000 compounds, 0.83% hits; Prostaglandin E2 receptor EP2 subtype (Homo sapiens), P43116; EP2-expressing cells, cAMP HTRF FRET, PGE2 co-stimulation;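 active = compounds whose cAMP rise, as percent of the full-agonist control response, exceeds 60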;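 note: rat C6 glioma line stably carrying human EP2 under a CMV promoter; the protocol text gives 20 µM as final concentration; 100% = response of wells given 1 µM PGE2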
* = called active by the depositor; x = not tested or not shown; ! = not confirmed by another sample.

SMILES | HKDC1 inhibitor | PHOSPHO1 inh | EP2 antag | PfGluPho inh | TbHK1 inh | EP2 mod
Cc1sc2ncnc(SCC(=O)Nc3ccccc3-c3ccccc3)c2c1C | x | x | 5 | x | x | 84*
O=C(O)c1ccc2c3c(ncnc13)-c1ccccc1C2=O | 11 | 105* | x | 20 | -12 | -3
COc1ccc(CCN2C(=O)C(Oc3ccccc3C)C2c2ccc3c(c2)OCO3)cc1 (stereo not drawn) | 1 | -22 | 4 | 8 | -14 | 30
O=C(CSc1ncnc2sc3c(c12)CCCC3)c1ccccc1 | -6 | -21 | 24 | -11 | 3 | 21
COc1ccc(S(N)(=O)=O)cc1C(=O)NCCCN1CCN(c2cccc(Cl)c2)CC1 | -2 | 66* | x | 7 | -1 | -6
COc1ccc2[nH]c(=O)c(C(c3nnnn3C(C)(C)C)N3CCN(c4ccccc4F)CC3)cc2c1 (stereo not drawn) | x | x | 8 | x | x | 30
S=C(Nc1ccc(N2CCOCC2)cc1)Nc1ccc2nc(-c3ccco3)c(-c3ccco3)nc2c1 | 17 | 92* | x | 59 | -43 | -57
CCOc1ccccc1C(=O)Nc1cc2c(cc1N1CCCC1)n(CC)c(=O)n2CC | -36 | 17 | x | 14 | x | x
O=c1oc2ccccc2c(O)c1/C=N/c1nc(-c2ccc(O)c(O)c2)cs1 | x | x | 41* | x | x | 36
CCOP1(=O)OCC2OC(n3cnc4c(N)ncnc43)C(O)C2O1 (stereo not drawn) | -1 | 18 | 5 | 5 | -14 | 104*
CC(C)Sc1nc2c(c(=O)n(C)c(=O)n2C)n1Cc1ccccc1Cl | x | x | 4 | x | x | 62*
CCn1c(SCC(=O)Nc2ccc(N(C)C)cc2)nnc1-c1cccc(C)c1 | -8 | 79* | 20 | 6 | -2 | 1
O=C(c1ncn[nH]1)N1CCN(c2nc(-c3ccccc3)cs2)CC1 | 2 | 99* | 8 | 3 | 3 | 15
NC(=O)c1nc(-c2ccccn2)nc2c1[nH]c(=O)n2Cc1ccccc1 | x | x | x | x | x | 8
C=COCCNC(=O)C1CCN(c2nc3ccccc3n2C)CC1 | x | x | x | x | x | 5
COc1ccc(C2=Nn3c(nnc3-c3ccco3)SC2)cc1 | 7 | 35 | 7 | 11 | -30 | 33
CCC(C)(C)NC(=O)C(c1ccco1)N(Cc1ccc(Cl)cc1)C(=O)c1csnn1 (stereo not drawn) | x | x | 7 | x | x | -2
Cc1ccc(N(CC(=O)NCc2ccc(F)cc2)S(=O)(=O)c2c(C)nn(C)c2C)cc1 | 4 | 62* | x | -7 | x | x
O=C(O)CC(CC(=O)Nc1nncs1)c1ccccc1 (stereo not drawn) | 0 | -12 | 12 | -1 | 5 | 9
O=C(CSc1nc(C2CCCCC2)nc2ccccc12)NNC(=O)c1ccco1 | x | x | 10 | x | x | 3
Cc1cc2c(o1)CCc1sc(N(C)C(=O)c3cccs3)nc1-2 | x | x | x | x | x | -28
Cc1nn(C(C)C(=O)NNC(=S)Nc2ccc(Cl)cc2)c(C)c1[N+](=O)[O-] (stereo not drawn) | -4 | 94* | 5 | 4 | -4 | -7
CCOC(=O)CC(=O)CSc1nc2c(C)c(C)ccc2cc1C | 1 | 10 | 8 | -10 | -6 | 66*!
OCCOCCN1CCN(C2=Nc3ccccc3Sc3ccccc32)CC1 | -8 | 15 | 15 | -4 | x | 6
COc1ccc(C(=O)Nc2nnc(S(=O)(=O)N(C)Cc3ccc(F)cc3)s2)cc1OC | 4 | 38 | x | -25 | x | x
SMILES | HKDC1 inhibitor | PHOSPHO1 inh | EP2 antag | PfGluPho inh | TbHK1 inh | EP2 mod
CCc1ccccc1NC(=O)CSC1=C(C#N)C(c2ccc(O)c(OC)c2)C2=C(CCCC2=O)N1 (stereo not drawn) | 4 | -10 | 15 | 13 | -11 | -12
COc1ccc(/C=C/C(=O)NC(=S)Nc2ccc(C(=O)O)cc2)cc1 | -3 | 67* | 38 | 3 | -3 | -77
COc1ccc(NS(=O)(=O)c2ccc(N3CCCC3)c(NC(=S)Nc3cccc(S(=O)(=O)N(C)C)c3)c2)cc1 | x | 64* | 10 | x | 18 | -17
O=C(c1ccc(F)cc1)N1CCC(O)(c2ccccn2)CC1 | x | x | 5 | x | x | -63
Cc1cc(C(=O)NCC(=O)O)c(C)o1 | -2 | 19 | 11 | -6 | -3 | 5
COCCCNC(=O)c1cccn2c(=O)c3cc4ccccc4cc3nc12 | 15 | 95* | 6 | -73 | -17 | -21
O=C(O)c1cccc2c1C(=O)c1ccccc1-2 | 4 | 51 | 18 | -9 | -9 | -4
CCc1[nH]nc2c1C(c1ccc(Br)s1)C(C#N)=C(N)O2 (stereo not drawn) | -3 | -7 | 44* | 4 | -9 | -17
CCCc1ncc(CN2CCC(O)(c3ccc4c(c3)OCO4)CC2)cn1 | x | x | 0 | x | x | 13
COc1ccccc1OCc1nnc(SCC(=O)Nc2ccccc2)n1C | x | x | 6 | x | x | -33
O=Cc1cccc(OC(=O)c2ccc(Cl)cc2Cl)c1 | x | 0 | 7 | x | -4 | 64*
Cc1coc2c1C(=O)C(=O)c1c-2ccc2c(C)cccc12 | 30 | 4 | 15 | 64* | -6 | -20
Cc1cc(C)n(CC(=O)N2CCCC(c3nc(C)ncc3-c3ccncc3)C2)n1 (stereo not drawn) | x | x | x | x | x | -43
CCOc1ccccc1N=c1oc2c(OC)cccc2cc1C(=O)Nc1nccs1 | x | x | 4 | x | x | 27
O=C(NCc1ccccn1)c1ccc(N2CCCC2)c([N+](=O)[O-])c1 | -3 | 63* | 8 | -1 | 0 | -18
COC(=O)c1sc(N2C(=O)C(=O)/C(=C(\O)c3ccc(OC)c(C)c3)C2c2cccnc2)nc1C (stereo not drawn) | x | x | 53* | x | x | 8
O=C(C[N+]1(c2ccccc2)CCOCC1)c1ccccc1 | x | x | 53* | x | x | 15
CCc1ccc(O)c(N=Cc2ccccc2O)c1 | -10 | -39 | 21 | 25 | 8 | 34
CCC12CCCN3CCC4(C(=C(C(=O)OC)C1)Nc1ccccc14)C32 (stereo not drawn) | 6 | 99* | 14 | 21 | 14 | 48
Cc1cc(NC(=O)COC(=O)c2ccccc2[N+](=O)[O-])no1 | -4 | 28 | 12 | -10 | 2 | -32
COc1ccccc1CC(=O)N1CCC(n2nc(-c3ccco3)ccc2=O)CC1 | x | x | x | x | x | -21
O=C(c1nccs1)C1CCN(C(=O)c2n[nH]c3c2CCC3)CC1 | x | x | x | x | x | -30
COC(=O)c1sc(NC(=O)COc2cc(C)c(Cl)c(C)c2)c(C#N)c1C | x | x | 7 | x | x | -47
COc1ccc(NS(=O)(=O)c2cc(-c3nnnn3C)ccc2OC)cc1 | -1 | 66* | 6 | -9 | 4 | -44
